Compound activity: PubChem, Broad Institute
GSK3beta inhib: human GSK3beta kinase inhibition; P49841; GST-GSK3beta kinase, ADP-Glo luminescence, 60 min; hits give low values; activity score (negative = inhibition), % at 10 µM; 0.038% of 300,000 active; AID 2097;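 active means more than half of replicate wells score below -50%, meaning over 50% inhibition versus plate controls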;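 further: 0% = median DMSO wells and -100% = median GW8510 positive control wells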
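Test system – GST-tagged human GSK3beta kinase, cell-free · Incubation – 60 min enzyme reaction, room temperature · Signal – ADP-Glo luminescence · Also added – peptide substrate and ATP at 25 µM · Controls – DMSO neutral wells and GW8510 at 20 µM as positive · Buffer or medium – Tris/MgCl2 kinase buffer · Measure – Luminescence-derived activity versus plate DMSO and GW8510 wells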
CDK5 p35 inh: CDK5/p35 (human) kinase inhibition; Q00535+Q15078; Recombinant CDK5/p35, ADP-Glo luminescence, 60 min; inhibition, % at 10 µM; 0.01% of 330,000 active; AID 488839;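 active means highest replicate inhibition of at least 50% and at least 75% of replicates reaching 50%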;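 further: plate controls were DMSO neutral control for no effect and GW8510 at 10 µM for full effect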
Target sequence (Q00535 whole entry, looked up): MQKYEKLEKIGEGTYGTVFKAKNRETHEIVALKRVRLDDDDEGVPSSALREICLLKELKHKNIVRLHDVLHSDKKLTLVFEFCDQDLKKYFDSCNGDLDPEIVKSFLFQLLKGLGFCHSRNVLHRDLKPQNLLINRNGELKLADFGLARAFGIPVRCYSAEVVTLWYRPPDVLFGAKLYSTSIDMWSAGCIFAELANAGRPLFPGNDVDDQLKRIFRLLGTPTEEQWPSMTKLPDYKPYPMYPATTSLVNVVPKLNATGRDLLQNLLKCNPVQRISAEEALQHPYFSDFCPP
Target sequence (Q15078 whole entry, looked up): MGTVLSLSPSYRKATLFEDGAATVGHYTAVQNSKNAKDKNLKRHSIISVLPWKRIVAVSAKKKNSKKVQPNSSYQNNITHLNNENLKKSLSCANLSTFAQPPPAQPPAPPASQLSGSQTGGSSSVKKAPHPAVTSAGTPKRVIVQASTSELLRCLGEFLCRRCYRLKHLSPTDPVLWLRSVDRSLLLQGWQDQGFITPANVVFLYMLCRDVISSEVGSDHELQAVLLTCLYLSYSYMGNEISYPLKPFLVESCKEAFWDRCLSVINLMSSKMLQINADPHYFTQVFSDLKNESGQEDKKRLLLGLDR
GSIS activator: GLuc luminescence reporter in INS-1E cells, primary screen for activators of glucose-dependent secretion of insulin; INS-1E GLuc reporter insulin secretion, 2-3 h; activation, % at 16.6 µM; 0.61% of 370,000 active;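 active means lowest replicate activation of at least 40%, so every replicate reaches that level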;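 further: 0% = median of neutral control wells and 100% = median of IBMX positive control wells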
HIV Env fusion: blocks HIV Env-driven cell-cell fusion. HeLa-JRFL Env/CEM21 cell fusion, luciferase. inhibition, % at 12.3 µM. 1.1% of 360,000 active;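 active means mean replicate inhibition score of at least 50 and every replicate individually at or above 50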;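 further: 0% = plate neutral controls and 100% = maraviroc near 300 nM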
GSK3A inh: human GSK-3 alpha kinase inhibition. inhibition, % at 10 µM. 0.1% of 320,000 active. ADP-Glo luminescence, 60 min. AID 2650;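 active means more than half of replicates show inhibition above 20%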;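 further: GST-tagged GSK-3 alpha with peptide substrate and 25 µM ATP; 0% = DMSO neutral wells and 100% = GW8510 positive control wells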
STK33 inh: inhibitors of human STK33 kinase | purified STK33, MBP phosphorylation, ADP-Glo luminescence | inhibition, % at 10 µM | 0.073% of 320,000 active | AID 2661;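 active means inhibition at or above 25%, using the most active replicate where run in duplicate; inactive means inhibition below 25%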
* hit, by the source's call; ? = inconclusive; / = no result shown; [ ] = another dose, or the depositor's remark. In the library only some 1.4% were active in any assay of this set; here they are far more common.

SMILES	GSK3beta inhib	CDK5 p35 inh	GSIS activator	HIV Env fusion	GSK3A inh	STK33 inh
C/C=C/c1cnc2c(c1)C(=O)N([C@@H](C)CO)C[C@@H](C)[C@H](CN(C)S(=O)(=O)c1ccccc1F)O2	/	/	-2.6	-2.9[16.7 µM]	/	/
C[C@H]1CCCCO[C@@H](CN(C)C(=O)c2ccccc2)[C@@H](C)CN([C@@H](C)CO)C(=O)c2cc(NC(=O)Nc3ccc(C(F)(F)F)cc3)ccc2O1	/	/	-3.6	67.8*[16.7 µM]	/	/
CC(=O)c1cc(F)c(N2CCCCCC2)cc1C	-3.2	1.3	/	-69.4	-0.9	-1.6
COc1ccc2c3c(n(C)c2c1)[C@H](CO)N(Cc1ccccc1F)CC31CCN(C(C)=O)CC1	/	/	-17.1	/	/	/
O=C(C1CCC(Cn2c(=S)[nH]c3ccccc3c2=O)CC1)N1CCN(c2ccccc2)CC1 (configuration not stated)	-2.5	0.7	6.0	?	-1.8	3.2
C[C@@H]1CN([C@H](C)CO)C(=O)c2cc(NC(=O)Nc3ccc4c(c3)OCO4)ccc2O[C@@H](C)CCCCO[C@H]1CN(C)Cc1ccc(Cl)c(Cl)c1	/	/	7.2	62.6*[16.7 µM]	/	/
Cc1ccc(-c2ccc3c(c2)O[C@@H](CN(C)C(=O)C2CCCCC2)[C@H](C)CN([C@H](C)CO)S3(=O)=O)cc1	/	/	-15.3	59.7*[16.7 µM]	/	/
CNC[C@H]1Oc2ccc(NC(=O)Nc3ccc(C(F)(F)F)cc3)cc2CC(=O)N([C@@H](C)CO)C[C@H]1C	/	/	3.4	1.6[16.7 µM]	/	/
CS(=O)(=O)c1ccc(Cl)c(NC(=O)CN2CCCC2c2ccc3c(c2)OCCCO3)c1 (configuration not stated)	/	-0.7	/	61.3*	-0.3	0.0
O=C(CC(c1ccccc1)c1ccco1)N1CCOCC1 (configuration not stated)	2.7	-1.2	49.4*	/	-4.2	-0.3
COc1ccc2c3c(n(C)c2c1)[C@H](CO)N(C(=O)c1cnccn1)CC31CCN(C(=O)c2ccncc2)CC1	/	/	15.1	/	/	/
Nn1c(-c2ccccc2)cc(-c2ccccc2)cc1=O	-1.4	0.2	67.3*	-2.8	-6.4	1.0
NC(N)=N/N=C/c1ccc(OCc2ccccc2Cl)cc1	-7.7	2.6	50.7*	/	4.1	0.9
CCCCOC(=O)n1c(=O)oc2cc(S(=O)(=O)N3CCCCC3)ccc21	3.5	0.6	-31.5	56.5*	-0.4	-3.6
O=C(NC[C@H]1CC[C@H]2[C@H](CN2C(=O)NC2CCCC2)O1)c1ccc2c(c1)OCO2	/	/	/	2.0[16.7 µM]	/	/
O=C(Nc1nc(-c2cccs2)cs1)c1cccc(S(=O)(=O)N2CCCCC2)c1	/	-0.2	/	68.5*	0.8	-1.3
COc1cc(C(=O)Nc2cc(C(F)(F)F)ccc2N2CCOCC2)ccc1OCC(=O)N1CCOCC1	-0.9	0.4	50.1*	/	-0.7	-0.9
C[C@@H]1CN([C@@H](C)CO)C(=O)Cc2cc(NC(=O)Nc3ccccc3)ccc2O[C@H]1CN(C)Cc1ccncc1	/	/	-19.7	2.4[16.7 µM]	/	/
CN1CCc2c(sc3c2c(=O)n(-c2ccccc2)c2n[nH]c(=S)n32)C1	-50.1*	0.4	/	38.2	79.5*	35.9*
Cc1ccc2c(c1)C(c1ccccc1)N(C(=O)c1c(F)cccc1Cl)CC(=O)N2 (configuration not stated)	-1.8	1.0	-5.5	59.1*	-2.7	-1.6
CN(Cc1ccc(F)cc1)C(=O)c1cccc(S(=O)(=O)N2CCN(c3ccc(F)cc3)CC2)c1	5.8	-1.4	-26.6	56.7*	1.3	1.4
CN1CCN(C(=O)c2cccc(-c3cnc4cnc(-c5ccccc5Oc5ccccc5)cn34)c2)CC1	/	/	42.1*	0.3	/	/
CCOC(=O)c1c(C)[nH]c(C(=O)COC(=O)/C=C/c2ccc(O)c(OC)c2)c1C	3.2	-0.2	2.8	-5.6	-1.4	-0.4
Cc1ccc(C)c(CS(=O)(=O)c2cn(CC(=O)N3CCC(C)CC3)c3ccccc23)c1	1.3	0.5	-17.4	120.5*	-0.7	-1.8
O=C(CSc1nnc(-c2ccc(O)cc2)o1)Nc1ccccc1	/	1.1	3.8	-87.3	51.7*	-2.9
SMILES	GSK3beta inhib	CDK5 p35 inh	GSIS activator	HIV Env fusion	GSK3A inh	STK33 inh
CCc1nc2c(OCc3ccccc3C)cccn2c1N(C)C(=O)c1ccco1	/	/	60.7*	-8.9	/	/
O=C(COC(=O)c1cccnc1Cl)Nc1cc(S(=O)(=O)N2CCCCC2)ccc1Cl	2.1	-1.0	-22.6	9.3	-0.4	-0.5
O=C(COC(=O)c1cc(S(=O)(=O)N2CCOCC2)ccc1F)Nc1ccc(Cl)cn1	/	2.0	-15.8	/	51.0*	0.7
O=C(NCC[C@H]1CC[C@H](NS(=O)(=O)c2ccc(Cl)cc2)[C@H](CO)O1)c1ccc2c(c1)OCO2	/	/	-2.2	/	/	/
Cc1nn(-c2ccccc2)c(Cl)c1/C=N/O	-24.1	0.5	13.1	-19.6	/	-1.4
O=C(Nc1cccc(F)c1)N1C[C@@H]2N[C@H](C1)C2c1ccc(-c2ccccc2F)cc1 (some centres not stated)	/	/	-4.9	/	/	/
C[C@@H]1CN([C@H](C)CO)C(=O)c2cc(NS(=O)(=O)c3ccc(Cl)cc3)ccc2O[C@@H](C)CCCCO[C@@H]1CN(C)Cc1ccc(C(F)(F)F)cc1	/	/	-22.2	?	/	/
COc1ccc(CN(C)C[C@H]2Oc3ccc(NS(=O)(=O)c4cn(C)cn4)cc3CC(=O)N([C@H](C)CO)C[C@@H]2C)cc1	/	/	0.6	/	/	/
CC[C@@]1(C(=O)OC)N[C@H](CN(C)C(=O)COc2ccccc2)[C@@H]2C(=O)N(Cc3ccccc3)C(=O)[C@@H]21	/	5.8	-23.3	68.6*	/	/
O=C(C[C@@H]1CC[C@@H](NC(=O)c2ccc(F)cc2)[C@H](CO)O1)NCCc1ccncc1	/	/	9.0	6.8[16.7 µM]	/	/
COc1ccc(S(=O)(=O)Nc2ccc3c(c2)C(=O)N([C@@H](C)CO)C[C@H](C)[C@H](CN(C)C(=O)Nc2cccc4ccccc24)OCCCC[C@@H](C)O3)cc1	/	/	0.6	/	/	/
O=C(COC(=O)c1ccc[nH]c1=O)Nc1ccc(N2CCCCC2)cc1	/	-0.1	4.8	62.3*	-1.5	-1.4
COc1ccc(C2CNC(=O)C2)cc1OC1CCCC1 (configuration not stated)	-0.3	-0.3	45.4*	6.5	-1.0	-0.7
O=C(N[C@@H]1C=C[C@H](CC(=O)N2CCCCC2)O[C@@H]1CO)c1cccc(F)c1	/	/	1.3	1.7[16.7 µM]	/	/
COc1ccccc1N1CCN(Cc2ccc(OC)c(OC)c2OC)CC1	2.0	2.4	/	-15.6	-1.0	-0.6
COc1ccc(CCNC(=O)CCc2ccccc2)cc1OC	-2.9	/	59.6*	-7.1	-3.5	-0.8
O=C(Nc1ccccc1Cc1ccccc1)c1ccccc1NS(=O)(=O)c1ccc(Cl)s1	1.0	0.8	-23.5	67.4*	7.8	-0.7
C[C@H]1CN([C@@H](C)CO)C(=O)Cc2cc(N(C)C)ccc2O[C@H]1CN(C)C(=O)Nc1ccccc1	/	/	32.3	4.9[16.7 µM]	/	/
OCCCn1c(C2CCCN2c2nc(-c3ccc(F)cc3)cs2)nc2cc(C(F)(F)F)ccc21 (configuration not stated)	-4.7	0.6	-11.0	15.5	1.7	-1.6
CC(=NNC(=S)Nc1ccccc1)c1ccccn1	/	/	8.5	14.5	/	/
